Test [1] deals with HepG2. The test can be described thus: Compound evaluated for percent inhibition of cholesterol synthesis from [14C]acetate in HepG2 cell. Type of test: functional, Homo sapiens. On the set-up: concentration or dose not given beside the values.
The species entered for test [2] is Gallus gallus. The experiment in a line: Compound is evaluated for the effect on lipid metabolism in 6-week-old male chickens at a concentration of 20 ppm in the diet and measured for HDL cholesterol. It counts as functional.
For test [3], the species on record is Gallus gallus. The experiment in a line: picomoles of mevalonic acid synthesized per minute per mg of microsomal protein. It counts as functional, organism-based.
Test [4] is filed under the species Gallus gallus. The experiment in a line: Compound is evaluated for the effect on lipid metabolism in 6-week-old male chickens at a concentration of 20 ppm in the diet and measured for LDL cholesterol. It counts as functional. A digest of the protocol: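 Male chicks were raised 2 weeks on a corn-soybean control diet, then fed 4 weeks on control diet or the same diet with compound added. All birds were fasted 36 h and refed 48 h before sacrifice. Serum cholesterol is given as mg/100 mL.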

Test [5] is filed under the species Gallus gallus. The test can be described thus: Compound is evaluated for the effect on lipid metabolism in 6-week-old male chickens at a concentration of 20 ppm in the diet and measured for total cholesterol. Type of test: functional.
Test [6] is filed under the species Rattus norvegicus. The experiment in a line: Percent inhibition at 250 ug/mL of binary mixtures of compound and alpha-tocotrienol on cholesterol synthesis in rat hepatocytes. Type of test: functional, Hepatocyte.
The species named for test [7] is Rattus norvegicus. The test can be described thus: Percent inhibition at 250 ug/mL of binary mixtures of compound and delta-tocotrienol on cholesterol synthesis in rat hepatocytes. Type of test: functional, Hepatocyte.
For test [8], the species on record is Rattus norvegicus. The test can be described thus: Percent inhibition at 250 ug/mL of binary mixtures of compound and gamma-tocotrienol on cholesterol synthesis in rat hepatocytes. It counts as functional, Hepatocyte.
For test [9], the species on record is Rattus norvegicus. The test can be described thus: Percent inhibition of cholesterol biosynthesis in rat hepatocytes at a concentration of 210 (micro g/mL). It counts as functional, Hepatocyte.
The species named for test [10] is Rattus norvegicus. The test can be described thus: Compound is evaluated for the inhibition of cholesterol biosynthesis in isolated rat hepatocytes at the concentration 250 (ug/mL). It counts as functional, Hepatocyte.
The species named for test [11] is Rattus norvegicus. The test can be described thus: Compound is evaluated for the inhibition of cholesterol biosynthesis in isolated rat hepatocytes at the concentration 500 ug/mL. Type of test: functional, Hepatocyte.
Test [12] is filed under the species Rattus norvegicus. The experiment in a line: Inhibitory concentration required to inhibit cholesterol synthesis in isolated rat Hepatocytes; no inhibition. It counts as functional. As to conditions: hepatocyte; call rule not given here.
The species named for test [13] is Rattus norvegicus. The experiment in a line: Compound was evaluated for percent inhibition of cholesterol biosynthesis in primary rat hepatocytes at a concentration of 1100 ug/mL (pre-incubated for 45 min). The settings on record: Hepatocyte. Type of test: functional.
Test [14] is filed under the species Rattus norvegicus. The experiment in a line: Compound was evaluated for percent inhibition of cholesterol biosynthesis in primary rat hepatocytes at a concentration of 550 ug/mL (pre-incubated for 45 min). It counts as functional. As to conditions: Hepatocyte.
For test [15], the species on record is Rattus norvegicus. The experiment in a line: Inhibitory concentration required to inhibit cholesterol biosynthesis in rat hepatocytes. Type of test: functional, Hepatocyte.
The species entered for test [16] is Rattus norvegicus. The test can be described thus: Compound was evaluated for percent inhibition of cholesterol biosynthesis in primary rat hepatocytes at a concentration of 2200 ug/mL (pre-incubated for 45 min). Type of test: functional. As to conditions: Hepatocyte.
The species entered for test [17] is Rattus norvegicus. The experiment in a line: Compound was evaluated for percent inhibition of cholesterol biosynthesis in primary rat hepatocytes at a concentration of 138 ug/mL (pre-incubated for 45 min). It counts as functional. As to conditions: Hepatocyte.
For test [18], the species on record is Rattus norvegicus. The test can be described thus: Compound was evaluated for percent inhibition of cholesterol biosynthesis in primary rat hepatocytes at a concentration of 275 ug/mL (pre-incubated for 45 min). As to conditions: Hepatocyte. Type of test: functional.
Test [19] deals with HepG2. The experiment in a line: Compound evaluated for Percent inhibition of cholesterol synthesis from HMG-CoA Reductase in HepG2 cell. It counts as functional, Homo sapiens.
Test [20] relates to HepG2. The experiment in a line: Compound evaluated for Percent inhibition of cholesterol synthesis from [14C]acetate in HepG2 cell. It counts as functional, Homo sapiens.
The species named for test [21] is Rattus norvegicus. The experiment in a line: Compound is evaluated for the inhibition of cholesterol biosynthesis in isolated rat hepatocytes at the concentration 500 (ug/mL). It counts as functional, Hepatocyte.
The species named for test [22] is Rattus norvegicus. The test can be described thus: Inhibitory concentration required to inhibit cholesterol synthesis in isolated rat Hepatocytes. Type of test: functional, Hepatocyte.
The species named for test [23] is Rattus norvegicus. The test can be described thus: Compound is evaluated for the inhibition of cholesterol biosynthesis in isolated rat hepatocytes at the concentration 125 (ug/mL). Type of test: functional, Hepatocyte.
The test system of test [24] is HepG2. The test can be described thus: Compound evaluated for percent inhibition of cholesterol synthesis from HMG-CoA Reductase in HepG2 cell. Type of test: functional, Homo sapiens.

≈ marks a conversion by molar mass, not a printed value. Where “and” joins values, the source holds several entries; their conditions need not be identical. Identical values can stand only once.

In general, Inhibition refers to the drop in the measured response relative to a control, in per cent. With `COCCOCOc1cc2c(c(C)c1C)OC(C)(CC/C=C/CCC=C(C)C)CC2` (stereo unspecified), in the test on HepG2 [1], the Inhibition was found to be 19%.

What is called IC50 is the concentration that gives 50% inhibition. The molecule `Cc1c(C)c2c(c(C)c1O)CC[C@@](C)(CCC[C@H](C)CCC[C@H](C)CCCC(C)C)O2` [ALPHA-TOCOPHEROL] registered an HDL cholesterol in the test listed under Gallus gallus [2] of 113 mg 100ml-1. Also, the HMGR activity in the test listed under Gallus gallus [3] was 1300. In the test listed under Gallus gallus [4], this molecule gave an LDL cholesterol of 72 mg 100ml-1. The Total cholesterol in the test listed under Gallus gallus [5] was found to be 190 mg 100ml-1. The Inhibition in the test filed under Rattus norvegicus [6] was 3%; in the test listed under Rattus norvegicus [7], 49%; in the test listed under Rattus norvegicus [8], 42%; in the test listed under Rattus norvegicus [9], 0%; in the test filed under Rattus norvegicus [10], 0%; in the test listed under Rattus norvegicus [11], 2% and 0%. Besides, the half-inhibitory concentration (IC50) result in the test listed under Rattus norvegicus [12] is reported as “Not Active”.

What is called inhibition is the change of the read-out against control, counted positive when it falls. `CC(C)=CCC/C(C)=C/CC/C(C)=C/CC[C@]1(C)CCc2cc(O)ccc2O1` (mixture of isomers): in the test listed under Rattus norvegicus [13], testing at 1100 µg/mL gave an inhibition of 60%. Further, testing at 550 µg/mL in the test filed under Rattus norvegicus [14] gave an inhibition of 45%. For the same molecule, the Inhibition in the test filed under Rattus norvegicus [15] was found to be 31%. Also, the inhibition at 2200 µg/mL in the test filed under Rattus norvegicus [16] was determined as 70%. For the same molecule, the 50% inhibitory concentration (IC50) in the test filed under Rattus norvegicus [17] came to 600 µg/mL. The same molecule yielded an inhibition at 275 µg/mL in the test listed under Rattus norvegicus [18] of 38%.

Turning to `CC(C)=CCC/C(C)=C/CC/C(C)=C/CC[C@]1(C)CCc2cc(O)cc(C)c2O1` [DELTA-TOCOTRIENOL], in the test listed under Gallus gallus [2], the HDL cholesterol was determined as 99 mg 100ml-1. The HMGR activity in the test listed under Gallus gallus [3] was determined as 550. The LDL cholesterol in the test listed under Gallus gallus [4] came to 41 mg 100ml-1. The molecule also registered a Total cholesterol in the test filed under Gallus gallus [5] of 141 mg 100ml-1. Besides, the Inhibition with HepG2 [19] is 65%; with HepG2 [20], 77%; in the test listed under Rattus norvegicus [10], 49% and 33%; in the test filed under Rattus norvegicus [21], 62% and 63%; in the test listed under Rattus norvegicus [23], 26%. The IC50 in the test listed under Rattus norvegicus [22] (Rattus norvegicus, Hepatocyte, read-out: IC50) was 260 µg/mL (≈ 656 µM); in the test filed under Rattus norvegicus [22] (hepatocyte) it was 340 µg/mL (≈ 857 µM).

With `Cc1c(O)cc2c(c1C)OC(C)(CCCC(C)CCCC(C)CCCC(C)C)CC2` (stereo unspecified), the results for the Inhibition in the test with HepG2 [24] and in the test with HepG2 [1] were 0% and 3%, respectively.

The record behind these values is ChEMBL document CHEMBL1125298, “Hypocholesterolemic activity of synthetic and natural tocotrienols” (J Med Chem, 1992).
